# Data taken from ChEMBL document CHEMBL4049456, “Identification of 4-(Aminomethyl)-6-(trifluoromethyl)-2-(phenoxy)pyridine Derivatives as Potent, Selective, and Orally Efficacious Inhibitors of the Copper-Dependent Amine Oxidase, Lysyl Oxidase-Like 2 (LOXL2)” (J Med Chem, 2017).
# pIC50: −log10 of the molar value.
# Assays:
# [1] = target: T1, Lysyl oxidase homolog 2 (Mus musculus) (UniProt P58022); test: (§1) Inhibition of recombinant mouse LOXL2 expressed in mouse whole blood assessed as reduction of H2O2 production from oxidative deamination of DAP preincubated for 2 hrs followed by substrate addition measured every 2 mins for 1 hr by amplex red reagent-based fluorescence assay
# T1 sequence (whole entry): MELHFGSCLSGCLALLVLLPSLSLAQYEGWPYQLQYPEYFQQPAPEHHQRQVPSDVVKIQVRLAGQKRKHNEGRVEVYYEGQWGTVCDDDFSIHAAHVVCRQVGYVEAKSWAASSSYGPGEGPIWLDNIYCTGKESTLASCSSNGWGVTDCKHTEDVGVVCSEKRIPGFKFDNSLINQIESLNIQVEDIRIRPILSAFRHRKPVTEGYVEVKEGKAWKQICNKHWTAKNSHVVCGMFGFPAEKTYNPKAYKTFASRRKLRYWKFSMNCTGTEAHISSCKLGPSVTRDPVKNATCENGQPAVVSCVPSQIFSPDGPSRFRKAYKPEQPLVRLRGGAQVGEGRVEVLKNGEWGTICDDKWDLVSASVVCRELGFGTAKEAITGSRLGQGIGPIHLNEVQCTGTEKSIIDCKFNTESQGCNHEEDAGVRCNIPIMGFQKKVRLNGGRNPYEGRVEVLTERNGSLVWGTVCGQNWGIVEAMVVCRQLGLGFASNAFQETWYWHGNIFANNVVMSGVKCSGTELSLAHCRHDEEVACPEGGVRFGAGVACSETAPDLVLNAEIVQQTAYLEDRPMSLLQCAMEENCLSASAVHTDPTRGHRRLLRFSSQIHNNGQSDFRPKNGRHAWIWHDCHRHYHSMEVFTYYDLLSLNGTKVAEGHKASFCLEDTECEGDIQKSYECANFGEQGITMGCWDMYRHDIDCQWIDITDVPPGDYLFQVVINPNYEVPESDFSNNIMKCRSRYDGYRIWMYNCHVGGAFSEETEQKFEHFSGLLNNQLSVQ
# Lysyl oxidase homolog 2 [2] = target: T2, Lysyl oxidase homolog 2 (Mus musculus, UniProt P58022); test: as §1
# T2 sequence (P58022 whole entry): T1 sequence (whole entry)
# Lysyl oxidase homolog 2 [3] = target: T3, Lysyl oxidase homolog 2 (Homo sapiens, UniProt Q9Y4K0); test: Inhibition of human LOXL2 expressed in CHO cells assessed as reduction of H2O2 production from oxidative deamination of DAP preincubated for 2 hrs followed by substrate addition measured every 2 mins for 1 hr by amplex red reagent-based fluorescence assay; assay type: cell-based
# T3 sequence (Q9Y4K0 whole entry): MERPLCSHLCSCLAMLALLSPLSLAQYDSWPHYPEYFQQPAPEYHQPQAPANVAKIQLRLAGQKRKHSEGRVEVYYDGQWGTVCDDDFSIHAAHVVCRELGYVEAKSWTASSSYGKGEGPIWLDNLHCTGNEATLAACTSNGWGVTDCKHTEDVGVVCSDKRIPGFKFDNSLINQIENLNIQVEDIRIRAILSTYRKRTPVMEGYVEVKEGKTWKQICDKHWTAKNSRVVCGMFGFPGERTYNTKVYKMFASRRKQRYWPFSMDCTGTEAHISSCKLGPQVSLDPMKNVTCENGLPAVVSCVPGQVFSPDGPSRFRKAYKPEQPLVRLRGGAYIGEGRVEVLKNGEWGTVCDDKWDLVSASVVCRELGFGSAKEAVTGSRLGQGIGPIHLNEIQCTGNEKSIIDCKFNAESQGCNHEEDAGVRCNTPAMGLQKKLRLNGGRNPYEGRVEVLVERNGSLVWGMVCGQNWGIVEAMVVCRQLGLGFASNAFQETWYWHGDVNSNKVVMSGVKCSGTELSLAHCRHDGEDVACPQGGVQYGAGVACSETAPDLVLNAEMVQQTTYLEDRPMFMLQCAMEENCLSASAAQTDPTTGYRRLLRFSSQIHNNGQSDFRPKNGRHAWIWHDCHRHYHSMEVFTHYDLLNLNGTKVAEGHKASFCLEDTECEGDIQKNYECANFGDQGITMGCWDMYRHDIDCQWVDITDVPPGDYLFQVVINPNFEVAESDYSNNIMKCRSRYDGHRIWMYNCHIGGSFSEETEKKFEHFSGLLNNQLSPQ
# Protein-lysine 6-oxidase = target: T4, Protein-lysine 6-oxidase (Homo sapiens, UniProt P28300); test: Inhibition of human LOX expressed in HEK cells assessed as reduction of H2O2 production from oxidative deamination of DAP preincubated for 2 hrs followed by substrate addition in presence of 0.1% BSA measured every 2 mins for 1 hr by amplex red reagent-based fluorescence assay; assay type: cell-based
# T4 sequence (P28300 whole entry): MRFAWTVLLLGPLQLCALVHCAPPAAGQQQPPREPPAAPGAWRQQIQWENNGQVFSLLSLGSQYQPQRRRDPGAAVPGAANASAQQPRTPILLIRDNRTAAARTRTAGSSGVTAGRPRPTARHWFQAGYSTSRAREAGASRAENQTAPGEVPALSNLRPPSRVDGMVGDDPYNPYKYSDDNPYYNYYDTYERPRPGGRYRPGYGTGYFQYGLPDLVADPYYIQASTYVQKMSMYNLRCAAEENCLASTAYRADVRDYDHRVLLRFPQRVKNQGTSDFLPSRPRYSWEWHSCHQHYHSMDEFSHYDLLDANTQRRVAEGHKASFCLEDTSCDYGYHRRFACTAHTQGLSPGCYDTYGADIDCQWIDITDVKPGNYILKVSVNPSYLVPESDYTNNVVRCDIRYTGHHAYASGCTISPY
# [4] = Protein binding in human plasma; assay type: ADME, cell-free; settings: read-out: PPB (converted)
# [5] = target: T5, Lysyl oxidase homolog 2 (Homo sapiens) (UniProt Q9Y4K0); test: Irreversible inhibition of human LOXL2 assessed as reduction of H2O2 production from oxidative deamination of DAP at 1000 times IC50 preincubated for 2 hrs followed by compound washout and subsequent incubation for 2 hrs prior to substrate addition measured every 2 mins for 40 mins by amplex red reagent-based fluorescence assay relative to control
# T5 sequence (whole entry): T3 sequence (Q9Y4K0 whole entry)
# How it was run: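 Wells were washed repeatedly with PBS and equilibrated for 2 h. Recovered activity was then compared with nonwashed controls.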
# MAO-B = target: T6, MAO-B (Homo sapiens, UniProt P27338); test: Inhibition of recombinant human MAO-B assessed as reduction of H2O2 production from oxidative deamination of benzylamine at 10 uM preincubated for 2 hrs followed by substrate addition; settings: probe benzylamine
# T6 sequence (P27338 whole entry): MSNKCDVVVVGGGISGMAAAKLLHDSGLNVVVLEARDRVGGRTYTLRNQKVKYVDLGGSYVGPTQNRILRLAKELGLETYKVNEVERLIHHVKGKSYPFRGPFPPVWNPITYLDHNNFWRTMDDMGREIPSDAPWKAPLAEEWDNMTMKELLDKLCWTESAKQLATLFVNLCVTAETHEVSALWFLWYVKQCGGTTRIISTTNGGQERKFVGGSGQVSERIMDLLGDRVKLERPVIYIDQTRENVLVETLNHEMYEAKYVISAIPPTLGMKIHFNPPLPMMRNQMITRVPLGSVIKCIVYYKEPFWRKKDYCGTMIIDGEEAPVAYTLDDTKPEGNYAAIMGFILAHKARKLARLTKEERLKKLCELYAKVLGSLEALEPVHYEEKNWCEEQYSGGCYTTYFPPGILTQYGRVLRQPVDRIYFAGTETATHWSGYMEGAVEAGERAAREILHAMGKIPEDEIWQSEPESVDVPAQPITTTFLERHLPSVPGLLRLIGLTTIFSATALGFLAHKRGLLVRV
# How it was run: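 Purified recombinant human MAO-A (tyramine substrate) or MAO-B (benzylamine substrate) was preincubated with compound for 2 h. Percent inhibition was calculated against vehicle and enzyme-free controls.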
smiles,measurement,setting,value
Cl.NCc1cc(Oc2cccc(C(=O)N3C[C@@H](O)[C@H](F)C3)c2)nc(C(F)(F)F)c1 (racemic),IC90,[1],5.6 µM
same,pIC50,Lysyl oxidase homolog 2 [2],6.07
same,pIC50,Lysyl oxidase homolog 2 [3],7.11
same,pIC50,Protein-lysine 6-oxidase,4.46
same,fraction unbound,[4],0.32
same,inhibition,[5],77%
same,"inhibition at 2 h, 10 µM",MAO-B,< 10%
